Peptide text beside a SMILES is read from it.
How the values were obtained:
[1] = target: T1, Nociceptin receptor (Homo sapiens, UniProt P41146); test: Efficacy for human ORL1 receptor expressing HEK293 cells; assay type: functional, cell-based
Procedure, shortened: (§1)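 Membranes from HEK-293 cells expressing human ORL1 (10 μg) were incubated for 30 min at 24 °C with peptides (0.01 nM to 10 μM) in 20 mM HEPES pH 7.4 with 100 mM NaCl, 10 mM MgCl₂, 1 mM EDTA, 5 μM GDP and 400 pM [³⁵S]GTPγS. Binding was read with WGA-coated SPA beads.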

[2] = target: T1, Nociceptin receptor; test: Displacement of [3H]NC from human ORL1 receptor expressing HEK293 cell membrane; assay type: cell membranes
[3] = target: T1, Nociceptin receptor; test: Efficacy for human ORL1 receptor expressing HEK293 cell membrane; assay type: functional, cell-based; procedure, shortened: as §1

T1 sequence (P41146 whole entry): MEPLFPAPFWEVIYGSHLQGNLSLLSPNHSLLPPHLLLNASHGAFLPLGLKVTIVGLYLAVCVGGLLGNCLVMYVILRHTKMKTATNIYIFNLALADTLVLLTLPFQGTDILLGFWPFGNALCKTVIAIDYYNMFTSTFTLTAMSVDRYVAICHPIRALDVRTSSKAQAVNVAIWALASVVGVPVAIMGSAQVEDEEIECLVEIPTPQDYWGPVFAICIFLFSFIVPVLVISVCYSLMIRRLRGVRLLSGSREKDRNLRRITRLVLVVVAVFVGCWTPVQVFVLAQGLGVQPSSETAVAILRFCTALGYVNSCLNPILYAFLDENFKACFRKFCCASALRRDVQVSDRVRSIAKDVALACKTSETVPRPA

Structure (SMILES) | EC50 ([1]; hek293) | IC50 ([2]; hek293) | Emax [3] | EC50 [1] | IC50 [2]
C[C@H](NC(=O)CNC(=O)[C@@H](NC(=O)[C@H](Cc1ccccc1)NC(=O)CNC(=O)CNC(=O)[C@H](Cc1ccccc1)NC(=O)[C@@H](N)CS)[C@@H](C)O)C(=O)N[C@@H](CCCNC(=N)N)C(=O)N[C@@H](CCCCN)C(=O)N[C@@H](CO)C(=O)N[C@@H](CS)C(=O)N[C@@H](CCCNC(=N)N)C(=O)N[C@@H](CCCCN)C(N)=O (H-CFGGFTGARKSCRK-NH2) | 286 nM | 1290 nM | – | – | –
C[C@@H](O)[C@H](NC(=O)[C@H](Cc1ccccc1)NC(=O)CNC(=O)CNC(=O)[C@@H](N)Cc1ccccc1)C(=O)NCC(=O)N[C@H]1CSSC[C@@H](C(=O)N[C@@H](CCCN=C(N)N)C(=O)N[C@@H](CCCCN)C(N)=O)NC(=O)[C@H](CO)NC(=O)[C@H](CCCCN)NC(=O)[C@H](CCCN=C(N)N)NC1=O (HELM PEPTIDE1{F.G.G.F.T.G.C.R.K.S.C.R.K.[am]}$PEPTIDE1,PEPTIDE1,7:R3-11:R3$$$V2.0) | – | – | 120% | 156 nM | 3.04 nM
C[C@@H]1NC(=O)CNC(=O)[C@H]([C@@H](C)O)NC(=O)[C@H](Cc2ccccc2)NC(=O)CNC(=O)CNC(=O)[C@H](Cc2ccccc2)NC(=O)[C@@H](N)CSSC[C@@H](C(=O)N[C@@H](CCCNC(=N)N)C(=O)N[C@@H](CCCCN)C(N)=O)NC(=O)[C@H](CO)NC(=O)[C@H](CCCCN)NC(=O)[C@H](CCCNC(=N)N)NC1=O (HELM PEPTIDE1{C.F.G.G.F.T.G.A.R.K.S.C.R.K.[am]}$PEPTIDE1,PEPTIDE1,1:R3-12:R3$$$V2.0) | – | – | – | 439 nM | 387 nM
C[C@H](NC(=O)CNC(=O)[C@@H](NC(=O)[C@H](Cc1ccccc1)NC(=O)CNC(=O)CNC(=O)[C@@H](N)Cc1ccccc1)[C@@H](C)O)C(=O)N[C@@H](CCCNC(=N)N)C(=O)N[C@@H](CCCCN)C(=O)N[C@@H](CS)C(=O)N[C@@H](C)C(=O)N[C@@H](CCCNC(=N)N)C(=O)N[C@@H](CCCCN)C(=O)N[C@@H](CS)C(N)=O (H-FGGFTGARKCARKC-NH2) | – | – | – | 3.9 nM | 0.471 nM
CC(C)C[C@H](NC(=O)[C@H](CCCCN)NC(=O)[C@H](CCCN=C(N)N)NC(=O)[C@H](C)NC(=O)[C@H](CO)NC(=O)[C@H](CCCCN)NC(=O)[C@H](CCCN=C(N)N)NC(=O)[C@H](C)NC(=O)CNC(=O)[C@@H](NC(=O)[C@H](Cc1ccccc1)NC(=O)CNC(=O)CNC(=O)[C@@H](N)Cc1ccccc1)[C@@H](C)O)C(N)=O (H-FGGFTGARKSARKL-NH2) | – | – | 105% | 1.97 nM | 0.52 nM
C[C@@H]1NC(=O)[C@H](CO)NC(=O)[C@H](CCCCN)NC(=O)[C@H](CCCNC(=N)N)NC(=O)[C@@H](NC(=O)CNC(=O)[C@@H](NC(=O)[C@H](Cc2ccccc2)NC(=O)CNC(=O)CNC(=O)[C@@H](N)Cc2ccccc2)[C@@H](C)O)CSSC[C@@H](C(N)=O)NC(=O)[C@H](CCCCN)NC(=O)[C@H](CCCNC(=N)N)NC1=O (HELM PEPTIDE1{F.G.G.F.T.G.C.R.K.S.A.R.K.C.[am]}$PEPTIDE1,PEPTIDE1,7:R3-14:R3$$$V2.0) | – | – | – | 25 nM | 4.97 nM
C[C@H](NC(=O)[C@H](CO)NC(=O)[C@H](CCCCN)NC(=O)[C@H](CCCN=C(N)N)NC(=O)[C@H](CS)NC(=O)CNC(=O)[C@@H](NC(=O)[C@H](Cc1ccccc1)NC(=O)CNC(=O)CNC(=O)[C@@H](N)Cc1ccccc1)[C@@H](C)O)C(=O)N[C@@H](CCCN=C(N)N)C(=O)N[C@@H](CCCCN)C(=O)N[C@@H](CS)C(N)=O (H-FGGFTGCRKSARKC-NH2) | – | – | 101% | – | –
C[C@H](NC(=O)[C@H](CO)NC(=O)[C@H](CCCCN)NC(=O)[C@H](CCCN=C(N)N)NC(=O)[C@H](C)NC(=O)[C@@H]1CSSC[C@H](N)C(=O)N[C@@H](Cc2ccccc2)C(=O)NCC(=O)NCC(=O)N[C@@H](Cc2ccccc2)C(=O)N[C@@H]([C@@H](C)O)C(=O)N1)C(=O)N[C@@H](CCCN=C(N)N)C(=O)N[C@@H](CCCCN)C(N)=O (HELM PEPTIDE1{C.F.G.G.F.T.C.A.R.K.S.A.R.K.[am]}$PEPTIDE1,PEPTIDE1,1:R3-7:R3$$$V2.0) | – | – | 18% | – | –
C[C@H](NC(=O)[C@H](CO)NC(=O)[C@H](CCCCN)NC(=O)[C@H](CCCN=C(N)N)NC(=O)[C@H](C)NC(=O)[C@H](CS)NC(=O)[C@@H](NC(=O)[C@H](Cc1ccccc1)NC(=O)CNC(=O)CNC(=O)[C@H](Cc1ccccc1)NC(=O)[C@@H](N)CS)[C@@H](C)O)C(=O)N[C@@H](CCCN=C(N)N)C(=O)N[C@@H](CCCCN)C(N)=O (H-CFGGFTCARKSARK-NH2) | – | – | 12% | – | –
C[C@H](NC(=O)[C@@H]1CSSC[C@H](NC(=O)[C@@H](NC(=O)[C@H](Cc2ccccc2)NC(=O)CNC(=O)CNC(=O)[C@@H](N)Cc2ccccc2)[C@@H](C)O)C(=O)N[C@@H](C)C(=O)N[C@@H](CCCNC(=N)N)C(=O)N[C@@H](CCCCN)C(=O)N1)C(=O)N[C@@H](CCCNC(=N)N)C(=O)N[C@@H](CCCCN)C(N)=O (HELM PEPTIDE1{F.G.G.F.T.C.A.R.K.C.A.R.K.[am]}$PEPTIDE1,PEPTIDE1,6:R3-10:R3$$$V2.0) | – | – | 99% | 31.3 nM | 0.833 nM
C[C@H](NC(=O)CNC(=O)[C@@H](NC(=O)[C@H](Cc1ccccc1)NC(=O)CNC(=O)CNC(=O)[C@H](Cc1ccccc1)NC(=O)[C@@H](N)CS)[C@@H](C)O)C(=O)N[C@@H](CCCN=C(N)N)C(=O)N[C@@H](CCCCN)C(=O)N[C@@H](CS)C(=O)N[C@@H](C)C(=O)N[C@@H](CCCN=C(N)N)C(=O)N[C@@H](CCCCN)C(N)=O (H-CFGGFTGARKCARK-NH2) | – | – | 59% | – | –
C[C@H](NC(=O)[C@H](CS)NC(=O)[C@H](CCCCN)NC(=O)[C@H](CCCN=C(N)N)NC(=O)[C@H](C)NC(=O)[C@H](CS)NC(=O)[C@@H](NC(=O)[C@H](Cc1ccccc1)NC(=O)CNC(=O)CNC(=O)[C@@H](N)Cc1ccccc1)[C@@H](C)O)C(=O)N[C@@H](CCCN=C(N)N)C(=O)N[C@@H](CCCCN)C(N)=O (H-FGGFTCARKCARK-NH2) | – | – | 94% | 29.7 nM | 3.03 nM
C[C@H](NC(=O)CNC(=O)[C@@H](NC(=O)[C@H](Cc1ccccc1)NC(=O)CNC(=O)CNC(=O)[C@@H](N)Cc1ccccc1)[C@@H](C)O)C(=O)N[C@@H](CCCNC(=N)N)C(=O)N[C@@H](CCCCN)C(=O)N[C@H]1CSSC[C@@H](C(N)=O)NC(=O)[C@H](CCCCN)NC(=O)[C@H](CCCNC(=N)N)NC(=O)[C@H](C)NC1=O (HELM PEPTIDE1{F.G.G.F.T.G.A.R.K.C.A.R.K.C.[am]}$PEPTIDE1,PEPTIDE1,10:R3-14:R3$$$V2.0) | – | – | – | 4.37 nM | 0.122 nM
C[C@@H]1NC(=O)CNC(=O)[C@H]([C@@H](C)O)NC(=O)[C@H](Cc2ccccc2)NC(=O)CNC(=O)CNC(=O)[C@H](Cc2ccccc2)NC(=O)[C@@H](N)CSSC[C@@H](C(=O)N[C@@H](C)C(=O)N[C@@H](CCCN=C(N)N)C(=O)N[C@@H](CCCCN)C(N)=O)NC(=O)[C@H](CCCCN)NC(=O)[C@H](CCCN=C(N)N)NC1=O (HELM PEPTIDE1{C.F.G.G.F.T.G.A.R.K.C.A.R.K.[am]}$PEPTIDE1,PEPTIDE1,1:R3-11:R3$$$V2.0) | – | – | 81% | – | –
C[C@H](NC(=O)CNC(=O)[C@@H](NC(=O)[C@H](Cc1ccccc1)NC(=O)CNC(=O)CNC(=O)[C@@H](N)Cc1ccccc1)[C@@H](C)O)C(=O)N[C@@H](CCCN=C(N)N)C(=O)N[C@@H](CCCCN)C(=O)N[C@H]1CSSC[C@@H](C(N)=O)NC(=O)[C@H](CCCCN)NC(=O)[C@H](CCCN=C(N)N)NC(=O)[C@H](C)NC1=O (HELM PEPTIDE1{F.G.G.F.T.G.A.R.K.C.A.R.K.C.[am]}$PEPTIDE1,PEPTIDE1,10:R3-14:R3$$$V2.0) | – | – | 99% | – | –
C[C@H](NC(=O)[C@H](CO)NC(=O)[C@H](CCCCN)NC(=O)[C@H](CCCNC(=N)N)NC(=O)[C@@H]1CSSC[C@H](N)C(=O)N[C@@H](Cc2ccccc2)C(=O)NCC(=O)NCC(=O)N[C@@H](Cc2ccccc2)C(=O)N[C@@H]([C@@H](C)O)C(=O)NCC(=O)N1)C(=O)N[C@@H](CCCNC(=N)N)C(=O)N[C@@H](CCCCN)C(N)=O (HELM PEPTIDE1{C.F.G.G.F.T.G.C.R.K.S.A.R.K.[am]}$PEPTIDE1,PEPTIDE1,1:R3-8:R3$$$V2.0) | – | – | – | > 10000 nM | 874 nM
C[C@H](NC(=O)[C@H](CO)NC(=O)[C@H](CCCCN)NC(=O)[C@H](CCCNC(=N)N)NC(=O)[C@H](CS)NC(=O)CNC(=O)[C@@H](NC(=O)[C@H](Cc1ccccc1)NC(=O)CNC(=O)CNC(=O)[C@@H](N)Cc1ccccc1)[C@@H](C)O)C(=O)N[C@@H](CCCNC(=N)N)C(=O)N[C@@H](CCCCN)C(=O)N[C@@H](CS)C(N)=O (H-FGGFTGCRKSARKC-NH2) | – | – | – | 22.3 nM | 37.2 nM
C[C@H](NC(=O)[C@H](CO)NC(=O)[C@H](CCCCN)NC(=O)[C@H](CCCNC(=N)N)NC(=O)[C@H](CS)NC(=O)CNC(=O)[C@@H](NC(=O)[C@H](Cc1ccccc1)NC(=O)CNC(=O)CNC(=O)[C@H](Cc1ccccc1)NC(=O)[C@@H](N)CS)[C@@H](C)O)C(=O)N[C@@H](CCCNC(=N)N)C(=O)N[C@@H](CCCCN)C(N)=O (H-CFGGFTGCRKSARK-NH2) | > 10000 nM | 2710 nM | – | – | –
C[C@@H]1NC(=O)[C@H](CO)NC(=O)[C@H](CCCCN)NC(=O)[C@H](CCCN=C(N)N)NC(=O)[C@@H](NC(=O)CNC(=O)[C@@H](NC(=O)[C@H](Cc2ccccc2)NC(=O)CNC(=O)CNC(=O)[C@@H](N)Cc2ccccc2)[C@@H](C)O)CSSC[C@@H](C(N)=O)NC(=O)[C@H](CCCCN)NC(=O)[C@H](CCCN=C(N)N)NC1=O (HELM PEPTIDE1{F.G.G.F.T.G.C.R.K.S.A.R.K.C.[am]}$PEPTIDE1,PEPTIDE1,7:R3-14:R3$$$V2.0) | – | – | 95% | – | –
C[C@H](NC(=O)CNC(=O)[C@@H](NC(=O)[C@H](Cc1ccccc1)NC(=O)CNC(=O)CNC(=O)[C@@H](N)Cc1ccccc1)[C@@H](C)O)C(=O)N[C@@H](CCCN=C(N)N)C(=O)N[C@@H](CCCCN)C(=O)N[C@@H](CS)C(=O)N[C@@H](C)C(=O)N[C@@H](CCCN=C(N)N)C(=O)N[C@@H](CCCCN)C(=O)N[C@@H](CS)C(N)=O (H-FGGFTGARKCARKC-NH2) | – | – | 105% | – | –
